From ChEMBL document CHEMBL4689842, “EUbOPEN Chemogenomics Library wave 1” (2021)
“And” between values parts separate entries of the source, which are not always exact repeats. Equal entries are not always repeated.

Tested on: U2OS
Assay: Multiplex assay against U2OS
Assay type: toxicity, cell-based
Conditions: human
How it was run: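 At seeding, live cells were stained with Hoechst33342, BioTracker Green Microtubule Cytoskeleton Dye, MitoTracker Red and Annexin V Alexa Fluor 680. After compound addition they were imaged on a CQ1 microscope at 37°C and 5% CO2, and CellPathfinder machine-learning gating sorted them into Hoechst high-intensity objects or normal cells, with normal cells further split into healthy, pyknosed or fragmented nuclei and pyknosed cells into mitotic or apoptotic. Tubulin, mitochondrial-mass and membrane-permeability phenotypes are given as per cents of cells with healthy nuclei.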

[1] = 12 h, 10 µM, compound concentration 10 uM, replicate 1
[2] = 12 h, 10 µM, compound concentration 10 uM, replicate 2
[3] = 24 h, 10 µM, compound concentration 10 uM, replicate 1
[4] = 24 h, 10 µM, compound concentration 10 uM, replicate 2
[5] = 12 h, 1 µM, compound concentration 1 uM, replicate 1
[6] = 12 h, 1 µM, compound concentration 1 uM, replicate 2
[7] = 24 h, 1 µM, compound concentration 1 uM, replicate 1
[8] = 24 h, 1 µM, compound concentration 1 uM, replicate 2

CCN(CC)S(=O)(=O)Nc1cccc(-c2ccc3c(NC(=O)C4CC4)n[nH]c3c2)c1
Population Apoptotic (%) [1]: 45% and 28%
Population Fragmented Nuclei (%) [1]: 7% and 4%
Population Healthy Nuclei (%) [1]: 83% and 87%
Population Hoechst High Intensity Objects (%) [1]: 2% and 3%
Population Membrane Permeable-Phenotype (%) [1]: 16% and 7%
Population Mitochondria Different-Phenotype (%) [1]: 10% and 26%
Population Mitotic Cells (%) [1]: 55% and 71%
Population Normal (%) [1]: 97% and 96%
Population Pyknosed Nuclei (%) [1]: 9% and 8%
Population Tubulin-Different-Phenotype (%) [1]: 8% and 17%
Total Cell Count [1]: 177 and 289
Population Apoptotic (%) [2]: 0% and 16%
Population Fragmented Nuclei (%) [2]: 9% and 8%
Population Healthy Nuclei (%) [2]: 80% and 85%
Population Hoechst High Intensity Objects (%) [2]: 5% and 14%
Population Mitotic Cells (%) [2]: 100% and 83%
Population Normal (%) [2]: 94% and 85%
Population Pyknosed Nuclei (%) [2]: 10% and 5%
Population Tubulin-Different-Phenotype (%) [2]: 20% and 13%
Total Cell Count [2]: 120 and 259
Population Apoptotic (%) [3]: 21%
Population Healthy Nuclei (%) [3]: 70% and 92%
Population Hoechst High Intensity Objects (%) [3]: 3% and 2%
Population Mitochondria Different-Phenotype (%) [3]: 13% and 26%
Population Mitotic Cells (%) [3]: 78%
Population Normal (%) [3]: 96% and 97%
Population Pyknosed Nuclei (%) [3]: 21%
Total Cell Count [3]: 241 and 253
Population Apoptotic (%) [4]: 20% and 28%
Population Fragmented Nuclei (%) [4]: 13% and 6%
Population Healthy Nuclei (%) [4]: 68% and 87%
Population Hoechst High Intensity Objects (%) [4]: 6% and 8%
Population Membrane Permeable-Phenotype (%) [4]: 18% and 6%
Population Mitochondria Different-Phenotype (%) [4]: 17% and 29%
Population Mitotic Cells (%) [4]: 79% and 71%
Population Normal (%) [4]: 93% and 91%
Population Tubulin-Different-Phenotype (%) [4]: 22%
Total Cell Count [4]: 134 and 195

COc1ccc(S(=O)(=O)N(CCO)c2ccccc2CN(C)C/C=C/c2ccc(Cl)cc2)cc1.O=P(O)(O)O
Population Apoptotic (%) [5]: 57%
Population Healthy Nuclei (%) [5]: 77%
Population Hoechst High Intensity Objects (%) [5]: 2%
Population Membrane Permeable-Phenotype (%) [5]: 62%
Population Mitochondria Different-Phenotype (%) [5]: 91%
Population Mitotic Cells (%) [5]: 42%
Population Normal (%) [5]: 97%
Population Pyknosed Nuclei (%) [5]: 13%
Total Cell Count [5]: 95
Population Apoptotic (%) [6]: 84%
Population Fragmented Nuclei (%) [6]: 9%
Population Healthy Nuclei (%) [6]: 74%
Population Hoechst High Intensity Objects (%) [6]: 8%
Population Membrane Permeable-Phenotype (%) [6]: 85%
Population Mitochondria Different-Phenotype (%) [6]: 100%
Population Mitotic Cells (%) [6]: 15%
Population Normal (%) [6]: 91%
Population Pyknosed Nuclei (%) [6]: 15%
Population Tubulin-Different-Phenotype (%) [6]: 100%
Total Cell Count [6]: 118
Population Apoptotic (%) [1]: 57%
Population Fragmented Nuclei (%) [1]: 11%
Population Healthy Nuclei (%) [1]: 81%
Population Hoechst High Intensity Objects (%) [1]: 5%
Population Membrane Permeable-Phenotype (%) [1]: 47%
Population Mitochondria Different-Phenotype (%) [1]: 20%
Population Mitotic Cells (%) [1]: 42%
Population Normal (%) [1]: 94%
Population Pyknosed Nuclei (%) [1]: 7%
Population Tubulin-Different-Phenotype (%) [1]: 28%
Total Cell Count [1]: 170
Population Apoptotic (%) [2]: 0%
Population Fragmented Nuclei (%) [2]: 10%
Population Healthy Nuclei (%) [2]: 89%
Population Hoechst High Intensity Objects (%) [2]: 16%
Population Membrane Permeable-Phenotype (%) [2]: 33%
Population Mitochondria Different-Phenotype (%) [2]: 16%
Population Mitotic Cells (%) [2]: 0%
Population Normal (%) [2]: 83%
Population Pyknosed Nuclei (%) [2]: 0%
Population Tubulin-Different-Phenotype (%) [2]: 12%
Total Cell Count [2]: 88
Population Apoptotic (%) [7]: 69%
Population Fragmented Nuclei (%) [7]: 14%
Population Healthy Nuclei (%) [7]: 63%
Population Hoechst High Intensity Objects (%) [7]: 3%
Population Membrane Permeable-Phenotype (%) [7]: 84%
Population Mitochondria Different-Phenotype (%) [7]: 100%
Population Mitotic Cells (%) [7]: 30%
Population Normal (%) [7]: 96%
Population Pyknosed Nuclei (%) [7]: 21%
Population Tubulin-Different-Phenotype (%) [7]: 100%
Total Cell Count [7]: 125
Population Apoptotic (%) [8]: 95%
Population Fragmented Nuclei (%) [8]: 16%
Population Healthy Nuclei (%) [8]: 58%
Population Hoechst High Intensity Objects (%) [8]: 8%
Population Membrane Permeable-Phenotype (%) [8]: 94%
Population Mitochondria Different-Phenotype (%) [8]: 98%
Population Mitotic Cells (%) [8]: 4%
Population Normal (%) [8]: 91%
Population Pyknosed Nuclei (%) [8]: 24%
Population Tubulin-Different-Phenotype (%) [8]: 98%
Total Cell Count [8]: 137
Population Apoptotic (%) [3]: 62%
Population Fragmented Nuclei (%) [3]: 5%
Population Healthy Nuclei (%) [3]: 87%
Population Hoechst High Intensity Objects (%) [3]: 2%
Population Membrane Permeable-Phenotype (%) [3]: 26%
Population Mitochondria Different-Phenotype (%) [3]: 13%
Population Mitotic Cells (%) [3]: 37%
Population Normal (%) [3]: 97%
Population Pyknosed Nuclei (%) [3]: 6%
Population Tubulin-Different-Phenotype (%) [3]: 22%
Total Cell Count [3]: 173
Population Apoptotic (%) [4]: 16%
Population Fragmented Nuclei (%) [4]: 4%
Population Healthy Nuclei (%) [4]: 85%
Population Hoechst High Intensity Objects (%) [4]: 8%
Population Membrane Permeable-Phenotype (%) [4]: 17%
Population Mitochondria Different-Phenotype (%) [4]: 26%
Population Mitotic Cells (%) [4]: 83%
Population Normal (%) [4]: 91%
Population Pyknosed Nuclei (%) [4]: 9%
Population Tubulin-Different-Phenotype (%) [4]: 11%
Total Cell Count [4]: 83

C=CCn1c(=O)c2cnc(Nc3ccc(N4CCN(C)CC4)cc3)nc2n1-c1cccc(C(C)(C)O)n1 [ADAVOSERTIB]
Population Apoptotic (%) [5]: 43%
Population Fragmented Nuclei (%) [5]: 11%
Population Healthy Nuclei (%) [5]: 60%
Population Hoechst High Intensity Objects (%) [5]: 3%
Population Membrane Permeable-Phenotype (%) [5]: 23%
Population Mitochondria Different-Phenotype (%) [5]: 15%
Population Mitotic Cells (%) [5]: 56%
Population Normal (%) [5]: 96%
Population Pyknosed Nuclei (%) [5]: 27%
Population Tubulin-Different-Phenotype (%) [5]: 21%
Total Cell Count [5]: 153
Population Apoptotic (%) [6]: 12%
Population Fragmented Nuclei (%) [6]: 16%
Population Healthy Nuclei (%) [6]: 62%
Population Hoechst High Intensity Objects (%) [6]: 5%
Population Membrane Permeable-Phenotype (%) [6]: 13%
Population Mitochondria Different-Phenotype (%) [6]: 5%
Population Mitotic Cells (%) [6]: 87%
Population Normal (%) [6]: 94%
Population Pyknosed Nuclei (%) [6]: 21%
Population Tubulin-Different-Phenotype (%) [6]: 23%
Total Cell Count [6]: 165
Population Apoptotic (%) [1]: 40%
Population Fragmented Nuclei (%) [1]: 25%
Population Healthy Nuclei (%) [1]: 13%
Population Hoechst High Intensity Objects (%) [1]: 8%
Population Membrane Permeable-Phenotype (%) [1]: 42%
Population Mitochondria Different-Phenotype (%) [1]: 47%
Population Mitotic Cells (%) [1]: 59%
Population Normal (%) [1]: 91%
Population Pyknosed Nuclei (%) [1]: 60%
Population Tubulin-Different-Phenotype (%) [1]: 80%
Total Cell Count [1]: 167
Population Apoptotic (%) [2]: 44%
Population Fragmented Nuclei (%) [2]: 22%
Population Healthy Nuclei (%) [2]: 14%
Population Hoechst High Intensity Objects (%) [2]: 28%
Population Membrane Permeable-Phenotype (%) [2]: 37%
Population Mitochondria Different-Phenotype (%) [2]: 62%
Population Mitotic Cells (%) [2]: 55%
Population Normal (%) [2]: 71%
Population Pyknosed Nuclei (%) [2]: 62%
Population Tubulin-Different-Phenotype (%) [2]: 75%
Total Cell Count [2]: 76
Population Apoptotic (%) [7]: 62%
Population Fragmented Nuclei (%) [7]: 20%
Population Healthy Nuclei (%) [7]: 41%
Population Hoechst High Intensity Objects (%) [7]: 8%
Population Membrane Permeable-Phenotype (%) [7]: 30%
Population Mitochondria Different-Phenotype (%) [7]: 25%
Population Mitotic Cells (%) [7]: 37%
Population Normal (%) [7]: 91%
Population Pyknosed Nuclei (%) [7]: 38%
Population Tubulin-Different-Phenotype (%) [7]: 38%
Total Cell Count [7]: 155
Population Apoptotic (%) [8]: 50%
Population Fragmented Nuclei (%) [8]: 22%
Population Healthy Nuclei (%) [8]: 51%
Population Hoechst High Intensity Objects (%) [8]: 9%
Population Membrane Permeable-Phenotype (%) [8]: 21%
Population Mitochondria Different-Phenotype (%) [8]: 26%
Population Mitotic Cells (%) [8]: 50%
Population Normal (%) [8]: 90%
Population Pyknosed Nuclei (%) [8]: 26%
Population Tubulin-Different-Phenotype (%) [8]: 31%
Total Cell Count [8]: 149
Population Apoptotic (%) [3]: 64%
Population Fragmented Nuclei (%) [3]: 36%
Population Healthy Nuclei (%) [3]: 11%
Population Hoechst High Intensity Objects (%) [3]: 13%
Population Membrane Permeable-Phenotype (%) [3]: 76%
Population Mitochondria Different-Phenotype (%) [3]: 82%
Population Mitotic Cells (%) [3]: 35%
Population Normal (%) [3]: 86%
Population Pyknosed Nuclei (%) [3]: 51%
Population Tubulin-Different-Phenotype (%) [3]: 88%
Total Cell Count [3]: 165
Population Apoptotic (%) [4]: 68%
Population Fragmented Nuclei (%) [4]: 42%
Population Healthy Nuclei (%) [4]: 15%
Population Hoechst High Intensity Objects (%) [4]: 22%
Population Membrane Permeable-Phenotype (%) [4]: 75%
Population Mitochondria Different-Phenotype (%) [4]: 62%
Population Mitotic Cells (%) [4]: 31%
Population Normal (%) [4]: 77%
Population Pyknosed Nuclei (%) [4]: 42%
Population Tubulin-Different-Phenotype (%) [4]: 75%
Total Cell Count [4]: 67
